Measurements as given in ChEMBL document CHEMBL2424530, “Synthesis, biological evaluation and molecular docking studies of pyrazole derivatives coupling with a thiourea moiety as novel CDKs inhibitors” (Eur J Med Chem, 2013).

Tests used:
A549 = test: Cytotoxicity against human A549 cells assessed as growth inhibition after 24 to 48 hrs by CCK8 assay; format: functional, cell-based
How it was run: (§1)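 CCK8 proliferation assay: 1-5 × 10³ cells per well grew for 12 h, then were exposed to increasing compound concentrations in 10% FBS for 24 or 48 h. CCK8 dye was added for 1-2 h and plates were read on a multilabel counter. Percent inhibition or IC₅₀ was calculated against DMSO-treated control wells.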

[1] = target: Cyclin-dependent kinase 2 (Homo sapiens, UniProt P24941); test: Inhibition of human N-terminal hexahistidine-tagged CDK2 expressed in baculovirus infected Sf21 cells using histone H1 as substrate after 10 mins in presence of [gamma-32P]-ATP
[2] = Cytotoxicity against human H460 cells assessed as growth inhibition after 24 to 48 hrs by CCK8 assay; format: functional, cell-based; details: NCI-H460; how it was run: as §1
MCF7 = test: Cytotoxicity against human MCF7 cells assessed as growth inhibition after 24 to 48 hrs by CCK8 assay; format: functional, cell-based; how it was run: as §1
[3] = target: Cyclin-dependent kinase 5 (Homo sapiens, UniProt Q00535); test: Inhibition of CDK5 (unknown origin) using histone H1 as substrate after 10 mins in presence of [gamma-32P]-ATP
How it was run: (§2)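 Radiometric kinase reaction in 50 mM Tris-HCl with ATP plus γ-³²P ATP, 10 mM MgCl₂, 5 mM DTT and histone H1 substrate. It ran 10 min with inhibitor and was stopped with 30% phosphoric acid. Mixtures were spotted on P81 paper and washed five times with 10 mM Tris-HCl (pH 8.0)/0.1 M NaCl. Spot radioactivity was imaged, and IC₅₀ was the concentration giving 50% inhibition.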

[4] = target: Cyclin-dependent kinase 4 (Homo sapiens, UniProt P11802); test: Inhibition of CDK4 (unknown origin) using histone H1 as substrate after 10 mins in presence of [gamma-32P]-ATP; how it was run: as §2
[5] = target: Cyclin-dependent kinase 1 (Homo sapiens, UniProt P06493); test: Inhibition of CDK1 (unknown origin) using histone H1 as substrate after 10 mins in presence of [gamma-32P]-ATP; how it was run: as §2
[6] = target: Cyclin-dependent kinase 7 (Homo sapiens, UniProt P50613); test: Inhibition of CDK7 (unknown origin) using histone H1 as substrate after 10 mins in presence of [gamma-32P]-ATP; how it was run: as §2
[7] = target: Epidermal growth factor receptor (Homo sapiens, UniProt P00533); test: Inhibition of human C-terminal EGFR tyrosine kinase domain
[8] = target: Vascular endothelial growth factor receptor 2 (Homo sapiens, UniProt P35968); test: Inhibition of human VEGFR2 tyrosine kinase domain (Asp807 to Val1356) using poly-(Glu4-Tyr) as substrate incubated for 15 mins prior to ATP addition measured after 40 mins by DELFIA
[9] = target: Cyclin-dependent kinase 6 (Homo sapiens, UniProt Q00534); test: Inhibition of CDK6 (unknown origin) using histone H1 as substrate after 10 mins in presence of [gamma-32P]-ATP; how it was run: as §2
Sequence of Cyclin-dependent kinase 6 (Q00534 whole entry): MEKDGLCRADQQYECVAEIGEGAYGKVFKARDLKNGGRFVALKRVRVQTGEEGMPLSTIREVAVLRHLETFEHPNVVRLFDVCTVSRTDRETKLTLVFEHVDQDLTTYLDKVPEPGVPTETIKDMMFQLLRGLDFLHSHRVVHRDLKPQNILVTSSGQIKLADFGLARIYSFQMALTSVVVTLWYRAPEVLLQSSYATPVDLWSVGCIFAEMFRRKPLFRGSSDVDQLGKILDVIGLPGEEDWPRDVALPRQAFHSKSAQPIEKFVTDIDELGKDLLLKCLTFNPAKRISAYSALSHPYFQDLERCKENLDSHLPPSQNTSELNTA

Sequence of Cyclin-dependent kinase 4 (P11802 whole entry): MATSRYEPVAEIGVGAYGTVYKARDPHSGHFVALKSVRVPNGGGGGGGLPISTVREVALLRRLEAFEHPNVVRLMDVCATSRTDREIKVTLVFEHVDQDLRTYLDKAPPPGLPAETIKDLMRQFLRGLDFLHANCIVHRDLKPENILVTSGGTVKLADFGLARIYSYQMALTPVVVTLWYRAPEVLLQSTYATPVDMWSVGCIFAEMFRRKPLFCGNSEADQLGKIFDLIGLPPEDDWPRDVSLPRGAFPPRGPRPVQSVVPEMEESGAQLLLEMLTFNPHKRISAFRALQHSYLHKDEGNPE
Sequence of Cyclin-dependent kinase 7 (P50613 whole entry, the tested form may be a part): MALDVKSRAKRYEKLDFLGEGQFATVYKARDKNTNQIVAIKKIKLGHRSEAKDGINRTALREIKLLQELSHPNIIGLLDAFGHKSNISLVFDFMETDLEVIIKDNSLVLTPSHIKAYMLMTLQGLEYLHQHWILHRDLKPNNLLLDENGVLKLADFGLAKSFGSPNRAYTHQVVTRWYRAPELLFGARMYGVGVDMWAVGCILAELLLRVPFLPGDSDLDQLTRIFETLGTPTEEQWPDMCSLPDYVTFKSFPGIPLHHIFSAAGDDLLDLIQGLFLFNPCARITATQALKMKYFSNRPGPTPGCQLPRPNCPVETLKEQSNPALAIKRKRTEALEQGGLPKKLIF
Sequence of Cyclin-dependent kinase 1 (P06493 whole entry): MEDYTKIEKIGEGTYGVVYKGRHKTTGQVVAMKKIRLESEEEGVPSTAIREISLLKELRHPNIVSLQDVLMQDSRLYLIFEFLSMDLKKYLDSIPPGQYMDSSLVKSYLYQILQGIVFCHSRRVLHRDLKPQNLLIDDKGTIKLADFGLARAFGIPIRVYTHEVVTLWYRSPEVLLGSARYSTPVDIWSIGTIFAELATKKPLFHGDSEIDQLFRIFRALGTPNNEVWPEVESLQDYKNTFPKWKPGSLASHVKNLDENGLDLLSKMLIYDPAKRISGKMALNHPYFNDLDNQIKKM
Sequence of Epidermal growth factor receptor (P00533 whole entry, the tested form may be a part): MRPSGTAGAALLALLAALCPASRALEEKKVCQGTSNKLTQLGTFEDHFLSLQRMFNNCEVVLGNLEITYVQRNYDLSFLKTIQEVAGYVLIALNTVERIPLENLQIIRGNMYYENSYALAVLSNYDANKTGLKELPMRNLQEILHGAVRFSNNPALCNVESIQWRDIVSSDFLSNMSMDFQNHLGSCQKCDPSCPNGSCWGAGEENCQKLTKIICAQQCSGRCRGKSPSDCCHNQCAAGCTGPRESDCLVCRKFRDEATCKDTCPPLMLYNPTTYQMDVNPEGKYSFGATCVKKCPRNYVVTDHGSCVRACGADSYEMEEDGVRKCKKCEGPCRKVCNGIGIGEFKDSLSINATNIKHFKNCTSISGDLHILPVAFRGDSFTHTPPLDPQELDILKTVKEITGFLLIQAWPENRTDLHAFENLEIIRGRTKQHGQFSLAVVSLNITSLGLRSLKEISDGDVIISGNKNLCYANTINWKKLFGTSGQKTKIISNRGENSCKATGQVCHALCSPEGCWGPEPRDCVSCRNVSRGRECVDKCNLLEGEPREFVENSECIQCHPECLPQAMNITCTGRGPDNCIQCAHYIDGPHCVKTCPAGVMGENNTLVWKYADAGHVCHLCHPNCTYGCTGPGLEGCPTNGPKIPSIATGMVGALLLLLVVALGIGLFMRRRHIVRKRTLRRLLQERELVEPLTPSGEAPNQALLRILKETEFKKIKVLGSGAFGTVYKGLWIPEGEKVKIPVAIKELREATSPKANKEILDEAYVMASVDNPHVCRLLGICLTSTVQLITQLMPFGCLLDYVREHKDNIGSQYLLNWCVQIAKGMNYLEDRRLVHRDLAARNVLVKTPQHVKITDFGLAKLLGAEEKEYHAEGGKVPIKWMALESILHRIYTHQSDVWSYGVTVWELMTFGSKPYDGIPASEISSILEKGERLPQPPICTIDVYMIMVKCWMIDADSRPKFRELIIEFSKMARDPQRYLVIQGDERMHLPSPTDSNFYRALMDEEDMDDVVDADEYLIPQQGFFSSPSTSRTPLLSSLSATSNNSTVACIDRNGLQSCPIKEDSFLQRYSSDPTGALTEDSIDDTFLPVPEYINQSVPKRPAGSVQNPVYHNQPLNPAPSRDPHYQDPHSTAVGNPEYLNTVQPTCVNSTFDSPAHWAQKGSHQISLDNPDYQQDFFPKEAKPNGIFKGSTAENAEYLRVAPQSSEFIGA
Sequence of Cyclin-dependent kinase 5 (Q00535 whole entry): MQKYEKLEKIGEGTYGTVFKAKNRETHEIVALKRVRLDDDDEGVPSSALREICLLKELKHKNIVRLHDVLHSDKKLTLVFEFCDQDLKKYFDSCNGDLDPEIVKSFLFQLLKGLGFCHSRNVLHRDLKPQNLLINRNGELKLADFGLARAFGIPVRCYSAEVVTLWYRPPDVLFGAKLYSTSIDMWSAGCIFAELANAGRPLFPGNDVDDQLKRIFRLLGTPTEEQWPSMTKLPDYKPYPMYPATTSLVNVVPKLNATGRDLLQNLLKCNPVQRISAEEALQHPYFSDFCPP
Sequence of Vascular endothelial growth factor receptor 2 (P35968 whole entry, the tested form may be a part): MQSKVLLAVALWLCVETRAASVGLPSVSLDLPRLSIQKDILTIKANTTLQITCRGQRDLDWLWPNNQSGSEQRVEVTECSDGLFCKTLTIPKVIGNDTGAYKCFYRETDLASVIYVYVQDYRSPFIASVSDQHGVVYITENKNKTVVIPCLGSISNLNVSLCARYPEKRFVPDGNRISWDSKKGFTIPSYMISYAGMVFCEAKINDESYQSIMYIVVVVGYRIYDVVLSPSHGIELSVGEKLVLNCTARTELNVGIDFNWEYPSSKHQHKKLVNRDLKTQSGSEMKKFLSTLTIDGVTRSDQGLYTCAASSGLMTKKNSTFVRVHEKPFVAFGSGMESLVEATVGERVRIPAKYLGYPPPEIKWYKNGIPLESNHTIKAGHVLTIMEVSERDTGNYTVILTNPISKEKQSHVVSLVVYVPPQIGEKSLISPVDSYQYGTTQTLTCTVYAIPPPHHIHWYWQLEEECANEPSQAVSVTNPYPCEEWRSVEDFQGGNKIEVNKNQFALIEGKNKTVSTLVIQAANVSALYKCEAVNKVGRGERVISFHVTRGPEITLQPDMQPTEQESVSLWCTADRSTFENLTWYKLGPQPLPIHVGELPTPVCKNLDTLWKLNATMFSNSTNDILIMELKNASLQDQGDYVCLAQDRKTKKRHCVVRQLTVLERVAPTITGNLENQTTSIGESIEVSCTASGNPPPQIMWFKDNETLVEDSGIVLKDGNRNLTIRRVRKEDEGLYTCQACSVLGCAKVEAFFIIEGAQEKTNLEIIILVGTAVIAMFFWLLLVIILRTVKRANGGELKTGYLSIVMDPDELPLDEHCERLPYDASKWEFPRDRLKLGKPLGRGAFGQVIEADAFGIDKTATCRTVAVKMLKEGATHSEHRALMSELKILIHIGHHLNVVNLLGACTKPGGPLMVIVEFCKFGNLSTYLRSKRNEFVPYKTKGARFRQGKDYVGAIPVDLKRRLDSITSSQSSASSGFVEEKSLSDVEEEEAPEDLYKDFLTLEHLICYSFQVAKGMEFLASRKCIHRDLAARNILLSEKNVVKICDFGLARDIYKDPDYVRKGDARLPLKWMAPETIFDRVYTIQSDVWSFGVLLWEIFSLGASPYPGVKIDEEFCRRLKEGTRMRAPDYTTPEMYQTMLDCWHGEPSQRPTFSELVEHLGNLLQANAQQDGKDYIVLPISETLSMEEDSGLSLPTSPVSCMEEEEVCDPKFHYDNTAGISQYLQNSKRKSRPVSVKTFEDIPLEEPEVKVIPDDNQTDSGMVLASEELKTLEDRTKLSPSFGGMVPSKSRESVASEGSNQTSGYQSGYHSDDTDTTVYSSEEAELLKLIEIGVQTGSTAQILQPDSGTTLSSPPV

Structure (SMILES)	IC50 (A549) [nM]	IC50 [1] [nM]	IC50 [2] [nM]	IC50 (MCF7) [nM]	IC50 [3] [nM]	IC50 [4] [nM]	IC50 [5] [nM]	IC50 [6] [nM]	IC50 [7] [nM]	IC50 [8] [nM]	IC50 [9] [nM]
COc1ccc(-c2nn(-c3ccccc3)cc2C(=O)NC(=S)Nc2ccc(F)cc2)cc1	1430	32	3050	4990							
O=C(NC(=S)Nc1ccc(F)cc1)c1cn(-c2ccccc2)nc1-c1ccccc1	3500	75	4210	6820							
COc1ccc(NC(=S)NC(=O)c2cn(-c3ccccc3)nc2-c2ccc(C)cc2)cc1	2390	47	3240	5120	1420	40	584	1790	> 5000	> 5000	43
Cc1ccc(NC(=S)NC(=O)c2cn(-c3ccccc3)nc2-c2ccccc2)cc1	2800	69	3960	5900							
O=C(NC(=S)Nc1ccc(F)cc1)c1cn(-c2ccccc2)nc1-c1ccc(Cl)cc1	3980	59	3640	5990							
COc1ccc(NC(=S)NC(=O)c2cn(-c3ccccc3)nc2-c2ccccc2)cc1	2500	56	3540	5460	1500	42	610	1880	> 5000	> 5000	50
Cc1ccc(NC(=S)NC(=O)c2cn(-c3ccccc3)nc2-c2ccc(Cl)cc2)cc1	2690	42	3120	5980							
O=C(NC(=S)Nc1ccc(Cl)cc1)c1cn(-c2ccccc2)nc1-c1ccc(F)cc1	2990	44	3090	5470							
Cc1ccc(NC(=S)NC(=O)c2cn(-c3ccccc3)nc2-c2ccc(C)cc2)cc1	2830	52	3760	5660							
COc1ccc(NC(=S)NC(=O)c2cn(-c3ccccc3)nc2-c2ccc(F)cc2)cc1	1980	36	2860	4890	1180	39	569	1640	> 5000	> 5000	33
Cn1cnc2c(NCc3ccccc3)nc(NCCO)nc21 [OLOMOUCINE]	130000		132000	142000							
